Bioassay records (PubChem BioAssay)
Most compounds without a hit are left out; they make up all but 1.7% or so of the library.
AI-2 QS mod: modulators of Vibrio harveyi AI-2 quorum sensing system | activity change, % at 7.5 µM | Vibrio harveyi JMH597 AI-2 luminescence/OD600 ratio, 9 h; active compounds read low; strain lacks LuxN and CqsS sensors; 0 = neutral-control median | AID 2094 | actives 0.4% (n = 300,000); in the data active = activity change below about -75%, passing the limit was not always enough;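 also: luminescence divided by OD600 gain over 9 h not by final OD600 alone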
CAL PDZ FP-1: CAL PDZ (human) peptide binding inhibition; inhibition, % at 24.9 µM; actives 0.92% (n = 300,000); purified CAL PDZ, TMR-peptide fluorescence polarization, 1 h; AID 602252;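 active = mean inhibition of at least 30% with at least half of replicates also reaching 30%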;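 also: 0% = DMSO neutral control and 100% = excess unlabeled competitor peptide PRC23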
Rce1 inhib: blocks yeast Ras-converting enzyme | yeast membranes, quenched prenylated peptide cleavage fluorescence | calls only | actives 0.27% (n = 290,000) | AID 2563;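 active = fall in fluorescence gain of 50% or more versus controls, with final raw signal at or below 3038400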;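 also: plate controls were neutral control wells for no effect and wells lacking membranes for full effect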
Target sequence (Q03530 whole entry, looked up): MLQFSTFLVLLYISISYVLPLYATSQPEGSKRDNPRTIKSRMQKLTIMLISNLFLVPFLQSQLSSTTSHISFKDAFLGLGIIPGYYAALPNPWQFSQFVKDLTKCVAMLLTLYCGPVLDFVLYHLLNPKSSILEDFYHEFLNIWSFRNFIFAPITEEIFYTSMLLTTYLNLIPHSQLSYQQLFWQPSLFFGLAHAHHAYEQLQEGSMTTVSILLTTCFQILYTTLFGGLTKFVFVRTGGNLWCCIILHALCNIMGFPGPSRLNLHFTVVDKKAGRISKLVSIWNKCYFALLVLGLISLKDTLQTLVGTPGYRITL
CAL PDZ FP-2: human CAL PDZ-peptide interaction inhibition. inhibition, % at 20 µM. purified CAL PDZ, TMR-peptide fluorescence polarization, 1 h. Q9HD26. AID 504414. actives 0.02% (n = 330,000);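 active = highest replicate inhibition of at least 40%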;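 also: plate controls were DMSO neutral control wells for no effect and unlabeled competitor peptide control wells for full effect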
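Material: tagged CAL PDZ protein CerCALP, purified; buffer or medium: sodium phosphate/NaCl buffer pH 7.4 with TCEP, IgG, Thesit; also added: fluorescent TMR peptide probe; schedule: 1 h incubation at room temperature before polarization reading; technique: fluorescence polarization from S- and P-plane intensities, G-factor corrected; control set: unlabelled peptide and DMSO controls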
ARNT TACC3 PPI: ARNT/TACC3 interaction disruption | AID 623870 | Q9Y6A5 | actives 0.66% (n = 390,000) | inhibition, % at 9.99 µM | AlphaScreen His-ARNT PAS-B/GST-TACC3 binding, luminescence; TACC3 fragment carries E629A point mutation;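 active = mean inhibition of replicates at least 50% and at least half of replicates each reaching 50%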;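 also: 0% = complete ARNT plus TACC3 wells and 100% = ARNT alone without TACC3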
Starred values were filed as active, the others as inactive; i = inactive; x = not tested or not shown; + = active, no number.

SMILES	AI-2 QS mod	CAL PDZ FP-1	Rce1 inhib	CAL PDZ FP-2	ARNT TACC3 PPI
CC(C)CN(C(=O)CSc1nncn1-c1ccccc1)c1c(N)n(CC(C)C)c(=O)[nH]c1=O	11	2	i	-1	0
COc1cccc(S(=O)(=O)N[C@H]2CC[C@@H](CC(=O)NCc3ccc(Cl)cc3)O[C@H]2CO)c1	x	x	x	x	36*
O=[N+]([O-])c1cc(S(=O)(=O)N2CCCC2)ccc1NN=C1CCCCC1	-1	0	+	-1	-2
Cc1nonc1C(=O)N/N=C/c1ccc(O)cc1O	-88*	-4	i	-2	66*
C[C@@H]1CN([C@H](C)CO)C(=O)c2cc(NS(=O)(=O)c3ccc(Cl)cc3)ccc2O[C@@H](C)CCCCO[C@H]1CN(C)Cc1ccc(Cl)c(Cl)c1	x	x	x	x	1
COc1ccc(NC(C)=O)cc1NC(C)c1nc2sc(C)c(C)c2c(=O)[nH]1 (centres undefined)	13	59*	i	-2	3
CCN(C(=O)c1ccc(NC(=O)Cc2ccccc2)cc1)c1ccccc1	16	48*	i	-1	-2
O=C(Cc1ccc(Cl)cc1)N/N=C/c1ccccc1	-65	1	i	0	-4
CCCCN(C)CCNC(=O)c1cc2c(-c3ccccc3F)nn(C)c2s1	18	43*	i	-4	-2
COc1cccc(-c2nn(C)c3sc(C(=O)NCCCN(C)Cc4ccccc4)cc23)c1	10	-9	i	-12	22
Cc1nc(C)c(C(=O)N2CCCC(CCC(=O)NCc3ccc(F)c(F)c3)C2)s1 (centres undefined)	10	x	i	-2	2
Cc1nc(Nc2ccc(C(=O)O)cc2)sc1-c1ccccc1	8	56*	i	0	-1
O=C(NCCc1ccccc1)C(=O)NC1CCCCC1	10	-5	i	-1	3
CC(=O)Nc1cccc(NC(=O)CSc2nnc3ccc(-c4ccccn4)nn23)c1	21	-3	i	-2	23
Oc1cc(-c2cccnc2)cc2cccnc12	x	-2	x	-2	65*
CCOc1ccc(-n2nnc3c(=O)n(CC(=O)NCc4ccco4)cnc32)cc1	8	3	i	-2	-1
COc1ccccc1NC(=O)CSc1nnnn1-c1ccccc1OC	0	-4	i	0	-3
Cc1cccc(N(C)S(=O)(=O)c2ccc3[nH]c(=O)c(=O)[nH]c3c2)c1	20	0	i	-1	41
CC(C)CC(=O)Nc1ccc2oc(-c3cccnc3)nc2c1	1	-4	+	-1	10
CCOC(=O)c1ccccc1NC(=O)CSc1ccc(-c2ccccn2)nn1	28	51*	i	-2	64*
CCc1noc(C)c1C(=O)N1CCCC(CCC(=O)NCc2ccc(F)c(F)c2)C1 (centres undefined)	7	71*	i	22	11
CCCc1c(C(=O)N/N=C/c2cccnc2)nnn1-c1nonc1N	24	-1	i	-2	-1
c1ccc(-n2cnnc2SCc2cn3ccsc3n2)cc1	16	-1	i	-1	5
Cc1ccc(-n2nc3ccc(N)cc3n2)cc1	21	-3	i	-1	x
Cc1ccc(NC(=O)C(NC2CCCC2)c2ccccc2)cc1Cl (centres undefined)	41	58*	i	-1	-2
SMILES	AI-2 QS mod	CAL PDZ FP-1	Rce1 inhib	CAL PDZ FP-2	ARNT TACC3 PPI
COc1ccc(S(=O)(=O)N2CCCCN3[C@H](C2)[C@H](c2ccc(-c4cccnc4)cc2)[C@@H]3CO)cc1	x	x	x	x	-5
Cc1ccc(N(CC(=O)N2CCOCC2)S(C)(=O)=O)cc1	43	3	i	0	-7
O=C(NC(=S)NNC(=O)c1cnccn1)c1ccc(F)cc1	-89*	0	i	0	68*
Cc1cccc(-c2nc(C#N)c(N3CCC(C)CC3)o2)c1	6	-8	i	x	x
O=C1CN2NC(=S)N(c3ccc(Cl)cc3)C2=CN1c1ccc(Cl)cc1	19	-1	i	1	1
O=C(Nc1cccc(F)c1)c1ccco1	12	1	i	54*	-2
CC(C)CC(=O)c1c[nH]c(C(=O)N2CCN(Cc3ccccc3)CC2)c1	14	80*	i	-2	-1
O=C(O)c1ccc(S(=O)(=O)NC2CC2)cc1	5	-2	i	0	0
CC(C)(C)N(Cc1nc(-c2ccccc2)no1)C(=O)c1ccc2c(c1)OCO2	12	65*	i	-1	-2
COc1cccc(NC(=O)CCCNC(=O)Cn2cnc3sc(C)c(C)c3c2=O)c1	-58	-2	i	-3	4
COc1ccc(N=C(N)SCc2ccccn2)cc1	9	x	i	0	55*
CCN(CC)CCCN1C(=O)C(O)=C(C(=O)c2ccco2)C1c1ccc(OC(C)C)cc1 (centres undefined)	5	88*	i	-2	-1
CCN(CC)CCCn1c2c(c(SCC(=O)Nc3cccc4ccccc34)nc1=O)CCC2	16	-1	i	0	-6
Cc1ccc(NC2CNC(=O)NC2=O)cc1C (centres undefined)	x	-1	x	1	-7
Cc1cccc(N(CC(=O)NC2CCCCC2)C(=O)CCCC(=O)Nc2ccccn2)c1	28	74*	i	-1	-3
C[C@H](CO)N1C[C@H](C)[C@H](CN(C)S(=O)(=O)c2cccc(F)c2)Oc2ncc(C#CCN(C)C)cc2C1=O	x	x	x	x	1
CCC(=O)N1CCN(c2ccc(NC(=O)c3cc4ccccc4o3)cc2Cl)CC1	26	1	+	x	15
Cc1nn(Cc2ccccc2)c(Cl)c1C(=O)NCCc1ccc(Cl)cc1	4	-3	i	-2	x
CSCC(O)Cn1ncc2ccccc2c1=O (centres undefined)	11	31*	i	-1	-1
COCCn1c(-c2ccco2)csc1=Nc1cccnc1	7	x	i	0	10
CN(C)Cc1cn(CC[C@@H]2CC[C@@H](N)[C@H](CO)O2)nn1	x	x	x	x	9
C=CCn1c(COc2ccc(OC)cc2)nnc1SC(C)C(=O)NC1CC1 (centres undefined)	x	-2	x	-2	-3
COCCNc1nc2c(S(=O)(=O)c3cc(C)ccc3C)nnn2c2ccccc12	27	-4	i	-3	-1
Cc1cc(C)cc(NC(=O)C2CCN(C(=O)[C@@H]3Cc4ccccc4CN3)CC2)c1	14	42*	i	-1	4
CCOc1ccc(Cn2c(=O)sc3ccccc32)cc1OC	18	66*	i	-2	22
SMILES	AI-2 QS mod	CAL PDZ FP-1	Rce1 inhib	CAL PDZ FP-2	ARNT TACC3 PPI
O=c1c2ccccc2sc2ccc(C#CC3(O)CCCCC3)cc12	-8	-5	i	-3	x
N#CCc1nn(-c2ccccc2)c2ncnc(N)c12	24	103*	i	0	3
O=C(NCCc1cnc[nH]1)Nc1cccc(C(F)(F)F)c1	1	x	i	-1	49*
CCC(C)Nc1nc(-c2cccc(OC)c2O)nc2ccccc12 (centres undefined)	22	x	i	0	21
O=C(CSc1ncnc2ccccc12)NCCCO	10	3	i	-1	17
COc1ccc(CN2[C@@H](CO)[C@@H]3c4ccccc4NC[C@@H]32)cc1	x	x	x	x	2
